# Test results taken from ChEMBL document CHEMBL5303300, “EUbOPEN Chemogenomics Library - Multiplex” (2023).
# Several values for one entry are separate records, joined by “and”; a condition that tells them apart may be missing. Equal values may be shown once.
# Key:
# U2OS = experiment: Multiplex assay against U2OS; assay type: toxicity, cell-based; settings: human, number of replicates 2
# Outline: (§1)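 Values for tubulin, mitochondrial-mass and membrane-permeability phenotypes are per cents of cells with healthy nuclei. These cells were identified by CellPathfinder machine-learning gating of live cells that had been stained at seeding with Hoechst33342, BioTracker Green Microtubule Cytoskeleton Dye, MitoTracker Red and Annexin V Alexa Fluor 680 and imaged on a CQ1 microscope at 37°C and 5% CO2 after compound addition. The gating first set Hoechst high-intensity objects apart from normal cells, then split normal cells into healthy, pyknosed or fragmented nuclei, and pyknosed cells into mitotic or apoptotic.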
# HEK-293T = experiment: Multiplex assay against HEK293T; assay type: toxicity, cell-based; settings: human, number of replicates 2; outline: as §1
# [1] = 24 h, 10 µM, compound concentration 10 uM
# [2] = 48 h, 1 µM, compound concentration 1 uM
# [3] = 48 h, 10 µM, compound concentration 10 uM
# [4] = 12 h, 1 µM, compound concentration 1 uM
# [5] = 12 h, 10 µM, compound concentration 10 uM
# [6] = 24 h, 1 µM, compound concentration 1 uM
smiles,measurement,setting,value
C[C@@H](OC[C@@]1(c2ccccc2)CC[C@]2(CCC(=O)N2)CN1)c1cc(C(F)(F)F)cc(C(F)(F)F)c1 [ROLAPITANT],Population Apoptotic (%),U2OS; [1],48% and 50%
same,Population Healthy Nuclei (%),U2OS; [1],89% and 77%
same,Population Hoechst High Intensity Objects (%),U2OS; [1],0%
same,Population Membrane Permeable-Phenotype (%),U2OS; [1],0% and 3%
same,Population Mitochondria Different-Phenotype (%),U2OS; [1],0% and 3%
same,Population Mitotic Cells (%),U2OS; [1],51% and 50%
same,Population Normal (%),U2OS; [1],99% and 100%
same,Population Pyknosed Nuclei (%),U2OS; [1],7% and 5%
same,Population Tubulin-Different-Phenotype (%),U2OS; [1],91% and 35%
same,Population Apoptotic (%),U2OS; [2],40% and 48%
same,Population Fragmented Nuclei (%),U2OS; [2],5% and 1%
same,Population Healthy Nuclei (%),U2OS; [2],87% and 92%
same,Population Hoechst High Intensity Objects (%),U2OS; [2],0%
same,Population Membrane Permeable-Phenotype (%),U2OS; [2],1%
same,Population Mitochondria Different-Phenotype (%),U2OS; [2],0%
same,Population Mitotic Cells (%),U2OS; [2],60% and 51%
same,Population Normal (%),U2OS; [2],100% and 99%
same,Population Pyknosed Nuclei (%),U2OS; [2],6% and 5%
same,Population Tubulin-Different-Phenotype (%),U2OS; [2],87% and 91%
same,Population Apoptotic (%),U2OS; [3],48% and 28%
same,Population Fragmented Nuclei (%),U2OS; [3],2% and 7%
same,Population Healthy Nuclei (%),U2OS; [3],90% and 78%
same,Population Hoechst High Intensity Objects (%),U2OS; [3],0%
same,Population Membrane Permeable-Phenotype (%),U2OS; [3],0% and 4%
same,Population Mitochondria Different-Phenotype (%),U2OS; [3],0% and 4%
same,Population Mitotic Cells (%),U2OS; [3],51% and 71%
same,Population Normal (%),U2OS; [3],100%
same,Population Pyknosed Nuclei (%),U2OS; [3],6% and 13%
same,Population Apoptotic (%),HEK-293T; [4],57% and 49%
same,Population Fragmented Nuclei (%),HEK-293T; [4],6% and 4%
same,Population Healthy Nuclei (%),HEK-293T; [4],72% and 81%
same,Population Hoechst High Intensity Objects (%),HEK-293T; [4],7% and 8%
same,Population Membrane Permeable-Phenotype (%),HEK-293T; [4],5% and 3%
same,Population Mitochondria Different-Phenotype (%),HEK-293T; [4],25% and 28%
same,Population Mitotic Cells (%),HEK-293T; [4],42% and 50%
same,Population Normal (%),HEK-293T; [4],92% and 91%
same,Population Pyknosed Nuclei (%),HEK-293T; [4],21% and 14%
same,Population Tubulin-Different-Phenotype (%),HEK-293T; [4],66% and 80%
same,Total Cell Count,HEK-293T; [4],453 and 616
same,Population Apoptotic (%),HEK-293T; [5],56% and 70%
same,Population Fragmented Nuclei (%),HEK-293T; [5],4%
same,Population Healthy Nuclei (%),HEK-293T; [5],80% and 77%
same,Population Hoechst High Intensity Objects (%),HEK-293T; [5],11% and 6%
same,Population Membrane Permeable-Phenotype (%),HEK-293T; [5],4% and 2%
same,Population Mitochondria Different-Phenotype (%),HEK-293T; [5],35% and 40%
same,Population Mitotic Cells (%),HEK-293T; [5],44% and 29%
same,Population Normal (%),HEK-293T; [5],88% and 93%
same,Population Pyknosed Nuclei (%),HEK-293T; [5],15% and 17%
same,Population Tubulin-Different-Phenotype (%),HEK-293T; [5],81% and 86%
same,Total Cell Count,HEK-293T; [5],563 and 415
same,Population Apoptotic (%),HEK-293T; [6],63% and 53%
same,Population Fragmented Nuclei (%),HEK-293T; [6],8% and 6%
same,Population Healthy Nuclei (%),HEK-293T; [6],75% and 80%
same,Population Hoechst High Intensity Objects (%),HEK-293T; [6],6% and 9%
same,Population Membrane Permeable-Phenotype (%),HEK-293T; [6],3% and 2%
same,Population Mitochondria Different-Phenotype (%),HEK-293T; [6],12% and 13%
same,Population Mitotic Cells (%),HEK-293T; [6],36% and 46%
same,Population Normal (%),HEK-293T; [6],93% and 90%
same,Population Pyknosed Nuclei (%),HEK-293T; [6],15% and 12%
same,Population Tubulin-Different-Phenotype (%),HEK-293T; [6],51% and 61%
same,Total Cell Count,HEK-293T; [6],631 and 823
same,Population Apoptotic (%),HEK-293T; [1],61%
same,Population Fragmented Nuclei (%),HEK-293T; [1],7%
same,Population Healthy Nuclei (%),HEK-293T; [1],81% and 77%
same,Population Hoechst High Intensity Objects (%),HEK-293T; [1],12% and 9%
same,Population Membrane Permeable-Phenotype (%),HEK-293T; [1],3%
same,Population Mitochondria Different-Phenotype (%),HEK-293T; [1],21% and 27%
same,Population Mitotic Cells (%),HEK-293T; [1],38%
same,Population Normal (%),HEK-293T; [1],87% and 90%
same,Population Pyknosed Nuclei (%),HEK-293T; [1],11% and 15%
same,Population Tubulin-Different-Phenotype (%),HEK-293T; [1],70% and 69%
same,Total Cell Count,HEK-293T; [1],730 and 604
same,Population Apoptotic (%),HEK-293T; [2],35% and 28%
same,Population Fragmented Nuclei (%),HEK-293T; [2],12% and 11%
same,Population Healthy Nuclei (%),HEK-293T; [2],82% and 83%
same,Population Hoechst High Intensity Objects (%),HEK-293T; [2],8% and 11%
same,Population Membrane Permeable-Phenotype (%),HEK-293T; [2],5% and 3%
same,Population Mitochondria Different-Phenotype (%),HEK-293T; [2],1% and 2%
same,Population Mitotic Cells (%),HEK-293T; [2],64% and 71%
same,Population Normal (%),HEK-293T; [2],91% and 88%
same,Population Pyknosed Nuclei (%),HEK-293T; [2],4% and 5%
same,Population Tubulin-Different-Phenotype (%),HEK-293T; [2],23% and 39%
same,Total Cell Count,HEK-293T; [2],1671
same,Population Apoptotic (%),HEK-293T; [3],50% and 48%
same,Population Fragmented Nuclei (%),HEK-293T; [3],11% and 8%
same,Population Healthy Nuclei (%),HEK-293T; [3],83% and 84%
same,Population Hoechst High Intensity Objects (%),HEK-293T; [3],9%
same,Population Membrane Permeable-Phenotype (%),HEK-293T; [3],6% and 3%
same,Population Mitochondria Different-Phenotype (%),HEK-293T; [3],4% and 11%
same,Population Mitotic Cells (%),HEK-293T; [3],49% and 51%
same,Population Normal (%),HEK-293T; [3],90%
same,Population Pyknosed Nuclei (%),HEK-293T; [3],5% and 7%
same,Population Tubulin-Different-Phenotype (%),HEK-293T; [3],53% and 48%
same,Total Cell Count,HEK-293T; [3],1126 and 904
